These results are taken from ChEMBL document CHEMBL4325869, “1,2,3,4-Tetrahydroisoquinoline/2H-chromen-2-one conjugates as nanomolar P-glycoprotein inhibitors: Molecular determinants for affinity and selectivity over multidrug resistance associated protein 1” (Eur J Med Chem, 2019).

As usually defined, the IC50 is the point on the concentration scale where inhibition reaches its midpoint.

The target of data set [1] is T1, ATP-dependent translocase ABCB1 (Homo sapiens, UniProt P08183). In words: Inhibition of MDR1 (unknown origin) expressed in MDCK cells assessed as reduction in calcein-AM efflux preincubated for 30 mins followed by calcein-AM addition measured after 30 mins by spectrofluorimetric method. The class given is cell-based.
T1 sequence (P08183 whole entry): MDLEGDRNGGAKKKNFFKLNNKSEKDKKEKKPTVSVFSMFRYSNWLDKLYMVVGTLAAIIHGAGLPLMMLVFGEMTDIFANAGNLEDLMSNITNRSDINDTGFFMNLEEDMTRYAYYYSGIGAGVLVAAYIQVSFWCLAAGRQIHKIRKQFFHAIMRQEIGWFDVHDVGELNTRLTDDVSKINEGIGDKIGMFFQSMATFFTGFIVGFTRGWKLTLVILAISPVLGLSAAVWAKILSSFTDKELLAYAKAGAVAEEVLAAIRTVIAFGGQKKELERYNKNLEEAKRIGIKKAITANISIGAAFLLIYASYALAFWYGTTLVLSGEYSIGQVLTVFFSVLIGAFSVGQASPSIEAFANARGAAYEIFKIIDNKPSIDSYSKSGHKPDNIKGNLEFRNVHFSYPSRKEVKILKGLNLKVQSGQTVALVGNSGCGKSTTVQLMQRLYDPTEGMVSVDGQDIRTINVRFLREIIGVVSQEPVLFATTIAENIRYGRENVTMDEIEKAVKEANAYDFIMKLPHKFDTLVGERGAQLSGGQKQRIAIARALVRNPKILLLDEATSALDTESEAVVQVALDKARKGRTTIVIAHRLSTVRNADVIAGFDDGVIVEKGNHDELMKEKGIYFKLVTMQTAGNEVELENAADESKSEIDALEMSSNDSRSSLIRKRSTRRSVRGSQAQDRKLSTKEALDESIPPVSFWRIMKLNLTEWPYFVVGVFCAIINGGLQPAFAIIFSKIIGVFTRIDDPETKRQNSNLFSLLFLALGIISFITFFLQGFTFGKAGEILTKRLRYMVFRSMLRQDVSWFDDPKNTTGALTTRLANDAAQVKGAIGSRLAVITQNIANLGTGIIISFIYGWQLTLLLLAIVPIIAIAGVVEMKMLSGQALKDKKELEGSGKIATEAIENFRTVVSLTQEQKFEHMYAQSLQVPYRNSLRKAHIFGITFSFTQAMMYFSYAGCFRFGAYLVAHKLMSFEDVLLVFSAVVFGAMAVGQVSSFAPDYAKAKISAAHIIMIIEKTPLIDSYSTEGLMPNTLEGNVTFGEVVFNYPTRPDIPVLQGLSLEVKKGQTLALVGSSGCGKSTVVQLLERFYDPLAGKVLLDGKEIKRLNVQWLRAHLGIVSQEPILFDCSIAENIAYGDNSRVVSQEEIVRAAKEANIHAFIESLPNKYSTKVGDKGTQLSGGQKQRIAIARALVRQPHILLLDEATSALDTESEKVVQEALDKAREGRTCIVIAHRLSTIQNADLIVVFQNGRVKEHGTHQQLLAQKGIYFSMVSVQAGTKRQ
Data set [2] addresses T1, ATP-dependent translocase ABCB1. Description: Inhibition of MDR1 (unknown origin) expressed in MDCK cells assessed as potentiation of doxorubicin-induced cytotoxicity preincubated for 24 hrs followed by doxorubicin addition measured after 72 hrs by MTT assay. The class given is cell-based. The gist of the method: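 MDCK-MDR1 cells were seeded at 10,000/well, and compound was added at 0.1, 1 and 10 µM on day 2. On day 3 the medium was replaced with compound plus 10 µM doxorubicin. The 72 h run ended with MTT (0.5 mg/mL, 3 h, 37 °C) and DMSO solubilization, read at 570/630 nm. Growth is % of drug-free control, compared against doxorubicin alone by one-way ANOVA with Bonferroni post-hoc.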
A general note: Formazan colour is commonly taken as a measure of viable cells.

A further data set has as its system MDCK. Description: Cytotoxicity against MDCK cells expressing MDR1 assessed as reduction in cell viability at 10 uM after 72 hrs by MTT assay. The data set is classed as ADME, cell-based, Canis lupus familiaris. As to conditions: dog. The gist of the method: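 MDCK-MDR1 cells (DMEM high glucose, 10% FBS, 37 °C, 5% CO2) were seeded at 10,000/well. Compound was added at 0.1, 1 and 10 µM the next day. On day 3 the medium was replaced with compound alone, and the 72 h run ended with MTT (0.5 mg/mL, 3 h, 37 °C). Formazan was dissolved in DMSO and read at 570/630 nm. Viability is % of untreated control with solvent controls, from 2-3 independent experiments in triplicate.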

As for `COc1cc2c(cc1OC)CN(CC/C=C1\CCCc3c(OC)cccc31)CC2`, the IC50 in data set [1] is 1200 nM.
As for `Cc1c(C)c2ccc(OCCN3CCc4ccccc4C3)cc2oc1=O`, in data set [1], the IC50 is 15000 nM.
Take `COc1cc2c(cc1OC)CN(CCOc1ccc3c(C)c(C)c(=O)oc3c1)CC2`: the IC50 in data set [1] was 380 nM.
As to `COc1cc2c(cc1OC)CN(Cc1ccc(COc3ccc4c(C)c(C)c(=O)oc4c3)cc1)CC2`, the IC50 in data set [1] is 190 nM.
Still for that read-out and setting: for `COc1cc2c(cc1OC)CN(CCCCOc1ccc3cc(-c4ccccc4)c(=O)oc3c1)CC2` the value was 410 nM; for `COc1cc2c(cc1OC)CN(CCCCCOc1ccc3c(c1)oc(=O)c1ccccc13)CC2`, 330 nM.
With `COc1cc2c(cc1OC)CN(CCc1ccc(COc3ccc4c(C)c(C)c(=O)oc4c3)cc1)CC2`, in data set [1], the IC50 was 190 nM. Besides, the “inhibition (INH)” value in data set [2] is listed as “Dose-dependent effect”. The Activity result in the data set with MDCK is “Non-Toxic”.
`COc1cc2c(cc1OC)CN(CCCCCCOc1ccc3c(C)c(C)c(=O)oc3c1)CC2`: the IC50 in data set [1] was 220 nM.
Same read-out and setting: for `COc1cc2c(cc1OC)CN(CCCCCOc1ccc3c(C)c(Cl)c(=O)oc3c1)CC2` the value was 460 nM; for `COc1cc2c(cc1OC)CN(Cc1cccc(COc3ccc4c(C)c(C)c(=O)oc4c3)c1)CC2`, 160 nM.
For the compound `COc1cc2c(cc1OC)CN(CCCCCOc1ccc3c(C)c(Br)c(=O)oc3c1)CC2`, the IC50 in data set [1] was 280 nM. The “inhibition (INH)” value in data set [2] is recorded as “Dose-dependent effect”. Also, the Activity entry in the data set with MDCK is given as “Non-Toxic”.
For the compound `Cc1c(C)c2ccc(OCCCCN3CCc4ccccc4C3)cc2oc1=O`, the IC50 in data set [1] was 910 nM.
For the compound `COc1cc2c(cc1OC)CN(CCCCOc1ccc3c(C)c(C)c(=O)oc3c1)CC2`, the half-inhibitory concentration (IC50) in data set [1] was 150 nM.
In the case of `Cc1c(C)c2ccc(OCCCCCN3CCc4ccccc4C3)cc2oc1=O`, the IC50 in data set [1] is 550 nM. Also, the “inhibition (INH)” value in data set [2] is on record as “Dose-dependent effect”. Further, the Activity entry in the data set on MDCK is “Non-Toxic”.
In the case of `COc1cc2c(cc1OC)CN(Cc1ccccc1COc1ccc3c(C)c(C)c(=O)oc3c1)CC2`, the IC50 in data set [1] is 160 nM.
On the same count and under the same terms, for `COc1cc2c(cc1OC)CN(Cc1cccc(COc3ccc4ccc(=O)oc4c3)c1)CC2` the value was 770 nM.
As for `COc1cc2c(cc1OC)CN(C/C=C/COc1ccc3c(C)c(C)c(=O)oc3c1)CC2`, the IC50 in data set [1] was 1000 nM.
Consider `COc1cc2c(cc1OC)CN(CCCCOc1ccc3c(C)c(Cl)c(=O)oc3c1)CC2`, for which, in data set [1], the IC50 was 560 nM.
As for `COc1cc2c(cc1OC)CN(CCCCCOc1ccc3cc(-c4ccccc4)c(=O)oc3c1)CC2`, in data set [1], the IC50 is 390 nM. In data set [2], the “inhibition (INH)” value was “Dose-dependent effect”. Also, the Activity result with MDCK is “Non-Toxic”.
With `COc1cc2c(cc1OC)CN(CCCOc1ccc3c(C)c(C)c(=O)oc3c1)CC2`, the IC50 in data set [1] is 190 nM.
On to `COc1cc2c(cc1OC)CN(CCCCCOc1ccc3c(C)c(-c4ccccc4)c(=O)oc3c1)CC2`, for which the IC50 in data set [1] was 220 nM. For the same compound, in data set [2], the “inhibition (INH)” value is on record as “Dose-dependent effect”. In the data set with MDCK, the Activity entry is reported as “Non-Toxic”.
Take `Cc1c(C)c2ccc(OCCCN3CCc4ccccc4C3)cc2oc1=O`: in data set [1], the IC50 is 2700 nM.
Regarding `COc1cc2c(cc1OC)CN(CCCCCOc1ccc3c(C)c(C)c(=O)oc3c1)CC2`, the IC50 in data set [1] is 70 nM. For the same compound, the “inhibition (INH)” value in data set [2] is recorded as “Dose-dependent effect”. Besides, in the data set with MDCK, the Activity entry was “Non-Toxic”.
